The text below walks through data of PubChem BioAssay AID624467 (The Scripps Research Institute Molecular Screening Center, 2012).

Values joined by “and” are separate entries in the source; they are usually repeats but may differ in a detail not shown here. Identical values can stand only once. Among all 360,000 compounds or so, about 3,600 (1%) were called active. The full list was thinned out, with actives kept by preference. Unmarked numbers belong to inactive results.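 The calls were made as follows: active = activation above the mean activation of all test compounds in the run plus 3 SD (cut at about 38% in these data); inactive = the rest.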

Trace amine-associated receptor 1 (Homo sapiens), sequence (Q96RJ0 whole entry, looked up): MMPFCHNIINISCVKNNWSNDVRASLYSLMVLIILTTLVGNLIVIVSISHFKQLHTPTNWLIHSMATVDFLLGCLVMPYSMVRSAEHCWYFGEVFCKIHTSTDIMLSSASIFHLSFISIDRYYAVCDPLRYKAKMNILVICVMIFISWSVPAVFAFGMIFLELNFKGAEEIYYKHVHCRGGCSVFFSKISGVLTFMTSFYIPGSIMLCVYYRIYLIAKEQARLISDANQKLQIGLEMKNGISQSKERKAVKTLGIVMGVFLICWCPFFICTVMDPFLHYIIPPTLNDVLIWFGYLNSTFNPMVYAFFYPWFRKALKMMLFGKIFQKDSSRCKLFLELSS

The target in this assay is Trace amine-associated receptor 1 (Homo sapiens) (UniProt Q96RJ0). The assay is described as follows: human TAAR1 agonists, primary screen, Fluo-8 calcium fluorescence, CHO RD-HGA16 cells (AID 624467). Conditions: CHO RD-HGA16 TAAR1, Fluo-8 calcium fluorescence; at 3 µM; stronger effect = higher value; vehicle wells 0%, saturating PEA agonist 100%. In a few lines:
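Repeats: no replicates (n 1) | Material: CHO-derived RD-HGA16 cells with stable Gα16 and human TAAR1 | Technique: Kinetic Fluo-8 calcium fluorescence | Schedule: 17-24 h seeding, 75 min 37 °C dye, 30 min RT | Evaluation: % activation from peak over basal fluorescence ratio, DMSO-to-PEA scaled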
In the case of `Cc1onc(-c2ccccc2)c1C(=O)N1CCN(S(=O)(=O)c2ccccc2C(F)(F)F)CC1`, the activation was 0.73%. Regarding `Cc1cc2c(nc1C)CCCN2C`, the activation is 0.42%. Regarding `O=C1C2(c3ccccc3)CN(CCCO)CC1(c1ccccc1)CN(CCCO)C2`, the activation was 2.41%. For the compound `COc1cc(NC(=O)c2cncc(-c3ccc(C#N)cc3)c2)cc(C(=O)Nc2cccc(C(F)(F)F)c2)c1`, the activation is 7.65% and 3.81%. With `CCc1ccc(-c2nn(-c3ccccc3)cc2CSC(=N)N)cc1`, the activation is 99.3% (active).

As to `Cn1ccsc1=NC(=O)c1cc(S(=O)(=O)N2CCOCC2)ccc1Cl`, the activation is 4.63%. Take `Cc1cc(C)c(S(=O)(=O)N2CCC(C(=O)OCc3c(C)noc3C)CC2)c(C)c1`: the activation is 5.51%.

Consider `O=C(NCCc1ccc(Cl)cc1)C1CCCN1C(=O)NCc1ccccc1` (stereo not given), for which the activation is -0.77%. To `CCCCNC(=S)N/N=C1\CCCCc2ccccc21` belongs -2.14%. For `O=C(Nc1cccc(NC(=O)c2ccc(Br)cc2)c1)c1ccccc1`, the activation was 63.2% (active). In the case of `COc1ccc(S(=O)(=O)Nc2ccc3c(c2)C(=O)N([C@H](C)CO)C[C@H](C)[C@@H](CN(C)C)OCCCC[C@H](C)O3)cc1`, the activation was 1.27%.

With `Cc1[nH]c2ccccc2c1CC(=O)Nc1ccc(Nc2cccnc2)c(-c2cccc(Cl)c2)c1`, the activation is 1.11%. With `CCOc1ccccc1NC(=S)NC(=O)CCc1ccccc1`, the activation was -1.05%. To `C[C@H](NC(=O)c1ccccc1)C(=O)OCC(=O)c1c[nH]c2ccccc12` belongs 70% (active); to `COC(=O)c1ccccc1NC(=O)CN(Cc1ccc(Cl)cc1)S(C)(=O)=O`, 8.09%; to `S=C(NN=C1CCN(Cc2ccccc2)CC1)NC1CCCCC1`, 1.76%. With `Cc1cc(=O)[nH]c(Nc2cccc(Br)c2)n1`, the activation is 26.1%. `COc1ccc(OCC(O)CNC(=O)Nc2ccc(Cl)cc2)cc1` (stereo not given): the activation is 9.53%. As for `COc1ccc2c(c1)SC(C)CC2=O` (stereo not given), the activation is 5.89%. For the compound `Cc1noc(C)c1COC(=O)Cn1c(C)nc2ccccc21`, the activation is 1.89%. Turning to `Nc1c(C(=O)Nc2ccc3c(c2)OCCO3)nnn1Cc1ccccc1`, the activation was 0.57%. Take `C=CC1=CCN(S(=O)(=O)C(C)(C)C)[C@@H]1CCO`: the activation was 3.56%. With `COc1ccc(NC(=S)Nc2ccc(S(N)(=O)=O)cc2)c(C)c1` the figure was 5.94%; with `C#CCN([C@@H](C)C(=O)OCC)S(=O)(=O)c1ccc(Br)cc1F`, -2.1%. On to `CC1CCN(c2c(NCc3ccc(C(=O)NCc4ccccc4)cc3)c(=O)c2=O)CC1`, for which the activation is 0.05%. In the case of `CSc1ccc(NC(=O)N2CC(C)OC(C)C2)cc1` (stereo not given), the activation is 6.32%. `COC(=O)c1c(-c2ccc(OC)cc2)c2c(c3c4cc(OC)ccc4n(S(=O)(=O)c4ccc(F)cc4)c13)C(=O)N(C)C2`: the activation is -0.58%. To `CCCOCC(O)CC(CC)C(=O)NNC(=S)Nc1ccccc1` (stereo not given) belongs 6.99%; to `O=C(Nc1c(Cl)c(C2CC2)nn1-c1ccccc1)C(Cl)(Cl)Cl`, 1.51%. Take `COCCCn1c(SCC(=O)NC2CCCC2)nnc1-c1ccccc1`: the activation was 0.55%.

On to `COc1ccc(OC)c(NC(=S)N2CCc3ccccc3C2)c1`, for which the activation is 69.4% (active). To `Cc1cc(C(F)F)n2nc(C(=O)Nc3ccc(S(=O)(=O)NC45CC6CC(CC(C6)C4)C5)cc3)nc2n1` belongs 6.82%; to `COc1ccc(C(=O)CN2C(=O)NC(C)(c3ccc(C)cc3)C2=O)cc1OC` (stereo not given), 59.9% (active). In the case of `Cc1ccc(C)c(-n2nnnc2SCC(=O)c2c(N)n(C)c(=O)n(C)c2=O)c1`, the activation is 2.95%.

Regarding `NC1=NC(c2ccc([N+](=O)[O-])cc2)N(c2ccc(F)cc2)C(N)=N1` (stereo not given), the activation is 2.32%.

Regarding `CCc1ccc(NC(=O)N2CCc3ccccc3C2)cc1`, the activation was 31%.

Regarding `COc1cccc(-c2nc3nc(C)cc(C)n3c2NC2CCCCC2)c1`, the activation is 1.46%. Turning to `COC(=O)C1=C(C)NC(=S)NC1c1ccc(OC)cc1` (stereo not given), the activation was 1.73%. For `COc1ccc(C(C(=O)Nc2c(C)cccc2C)N2CCN(c3ccc(C)cc3)CC2)cc1` (stereo not given), the activation is 5.99%. Regarding `COc1ccc(NC(=S)N2CCc3cc(OC)c(OC)cc3C2)cc1`, the activation is 2.44%. In the case of `COC(=O)Cc1csc(Nc2c(C)n(C)n(-c3ccccc3)c2=O)n1`, the activation is 7.82%. Consider `COC(=O)c1cc2c(c3c4cc(F)ccc4n(S(=O)(=O)c4ccccc4)c13)C(=O)N(Cc1ccccc1OC)C2`, for which the activation is 0.14%. To `C#CCOc1ccc(/C=C2/C(=O)ON=C2C)cc1OCC` belongs 26.1%. To `Nc1cc(OC(=O)c2ccccc2Br)nn1S(=O)(=O)c1ccccc1` belongs 78% (active); to `O=C(N[C@H](Cc1ccccc1)C(=O)N1CCCN(Cc2cccs2)CC1)[C@H]1O[C@@H](n2ccc(=O)[nH]c2=O)[C@H](O)[C@@H]1O`, 0.87%; to `COc1ccc(CCNC(=O)COC(=O)c2cc(=O)c3ccccc3o2)cc1`, 17.5%.

For the compound `O=C1CCCC(O)=C1C=NCCc1ccccc1`, the activation is 60.6% (active). For `Cc1cccc(C)c1-n1c(C)cc(/C=C2\C(=O)NN(c3ccccc3)C2=O)c1C`, the activation was 38.3% (active). With `NC(c1ccccc1)c1csc(NC(=O)Nc2cccc(C(F)(F)F)c2)n1` (stereo not given) the figure was 57% (active). In the case of `CCCCOC(=O)CCCc1ccc([N+](=O)[O-])cc1[N+](=O)[O-]`, the activation was -2.61%.

In the case of `COc1cccc(NC(=O)Nc2nnc(N3CCCCC3C)s2)c1` (stereo not given), the activation was 0.7%. As to `COc1cc(OC)cc(C(=O)N[C@H](C(=O)OCC(=O)NC(C)c2ccccc2)C(C)C)c1` (stereo not given in full), the activation is 78.4% (active). Take `O=C(C1CCN(c2nnc(-n3cccc3)s2)CC1)N1CCc2ccccc2C1`: the activation was 40.9% (active).

As for `CCC(C)C(N=C1NS(=O)(=O)c2ccccc21)C(=O)N1CCC(C)CC1` (stereo not given), the activation was 5.5%. Turning to `Cc1nc(-c2ccc(NC(=O)c3cccs3)cc2)cs1`, the activation is 44.8% (active).

For `COc1ccc(/C(N)=N/OC(=O)CCCc2ccccc2)cc1`, the activation is 5.81%. As for `CCOC(=O)N(C)c1c(CC)nc2c(OCc3ccccc3C(=O)OC)cccn12`, the activation is 0.97%. Consider `COC(=O)[C@]1(Cc2ccccc2)NC=C(C(=O)c2ccccc2)[C@@H]1c1cccc(OC)c1`, for which the activation was 0.41%. On to `CCOc1cc(C(=O)N2CCc3cc(OC)c(OC)cc3C2)ccc1OC(F)F`, for which the activation was 3.06%. With `NS(=O)(=O)c1ccc(NC(=S)Nc2ccc(Br)c(Cl)c2)cc1`, the activation is 42.6% (active). For the compound `CCCN1CNC(=S)N(CCc2ccccc2)C1`, the activation was 4.93%. With `COc1cc(OC)c(N2CC(C(=O)Nc3cc(Cl)ccc3N3CCOCC3)CC2=O)cc1Cl` (stereo not given) the figure was 9.38%; with `CCOC(=O)N1CCN(C(=O)C[C@H]2C[C@@]3(C(=O)OC)C(=C[C@H](C4CCCC4)O[C@@H]3C)N(Cc3ccccc3)C2=O)CC1`, -1.14%. In the case of `Cc1ccc(C)n1-c1ccncc1`, the activation is 2.15%.

As for `CCCCCC(=O)NC(=S)NNC(=O)c1ccc([N+](=O)[O-])cc1`, the activation is 71.7% (active). Take `CN(O)C(=S)c1ccccc1`: the activation is 4.65%. For the compound `CC(=O)c1c(C)[nH]c(C(=O)OCC(=O)Nc2c(C)cccc2C)c1C`, the activation is 18.7%.

Turning to `CCS(=O)(=O)N1CCN(C(=O)c2cccs2)CC1`, the activation is 3.03%.

As to `COC(=O)c1cc2c(c3c4ccccc4n(S(=O)(=O)c4cccc(C)c4)c13)C(=O)N(Cc1ccccc1)C2`, the activation is 3.11%. Turning to `CCc1ccc(/C=N/NC(=O)c2nnn(-c3nonc3N)c2CN2CCc3ccccc32)cc1`, the activation is 4.17%. `CCCCc1c(-c2ccc(Cl)cc2)ncn1CCc1ccccc1OC`: the activation was 54.2% (active). Consider `O=C(O)C1C2C=CC(O2)C1C(=O)Nc1ccccn1` (stereo not given), for which the activation was 2.36%. Turning to `O=C(CC(O)(C(F)(F)F)C(F)(F)F)Nc1ccc(Cl)c(Cl)c1`, the activation is 12.3%. Take `O=Cc1c(NCCCN2CCCC2=O)c2ccccc2[nH]c1=O`: the activation was 1.42%. For the compound `CCC(c1nnnn1Cc1ccco1)N(CCc1ccccc1)Cc1cc2cccc(C)c2[nH]c1=O` (stereo not given), the activation is 43.8% (active). `CCC(C(=O)OCC(=O)Nc1c(Cl)cc(Cl)cc1Cl)c1ccccc1` (stereo not given): the activation was 8.86%. Take `COc1ccc(SSc2ccc(OC)cc2C(=O)O)c(C(=O)O)c1`: the activation was 3.23%. Consider `COc1ccc(-c2nc3n(c(=O)c2C#N)CCS3)c(OC)c1`, for which the activation was 1.68%. Take `CCOC(=O)c1cc2c(=O)[nH]c(C(Cl)(Cl)Cl)nc2o1`: the activation is 2.83%. As to `Cc1ccc(NC(=O)N2c3ccccc3SC2c2ccco2)c(C)c1` (stereo not given), the activation is 1.34%.

`CCC(=O)Nc1nnc(S(=O)(=O)N2CCCc3ccccc32)s1`: the activation was 0.28%. Turning to `O=C(CCC1CCCN(Cc2ccc(O)c(Cl)c2)C1)NCc1ccccc1F` (stereo not given), the activation is 5.41%.

Turning to `CN(C(=O)COC(=O)c1ccc(Br)o1)c1c(N)n(Cc2ccccc2)c(=O)[nH]c1=O`, the activation is 0.16%. To `c1ccc(-c2csc(N3CCc4ccccc4C3)n2)cc1` belongs 73% (active); to `COCCN1C(=O)N(c2ccc(Cl)cc2)C(=O)C1CC(=O)Nc1cc(OC)cc(OC)c1` (stereo not given), 18.5%.

`Nc1ncnc2c1ncn2C1OC(CO)CC1O` (stereo not given): the activation is 1.93%.

On to `COc1ccc(CCNC(=O)COC(=O)Cc2ccccc2F)cc1`, for which the activation is 2.06%. With `O=S(=O)(Cc1ccc(Cl)cc1Cl)c1ccc(Cl)cc1` the figure was 6.28%.

For `Cc1cccc(N(CC(=O)N2CCOCC2)S(C)(=O)=O)c1`, the activation was 0.3%. With `CCCCCCc1cc2cc(-c3nnc(-c4cccc(OC)c4)o3)c(=O)oc2cc1O` the figure was 16.7%.
